Experimental data pooled from the literature.
Target: Dual serine/threonine and tyrosine protein kinase (DSTYK, Homo sapiens, UniProt Q6XUX3)
Residues used in one study (Q6XUX3 1-929): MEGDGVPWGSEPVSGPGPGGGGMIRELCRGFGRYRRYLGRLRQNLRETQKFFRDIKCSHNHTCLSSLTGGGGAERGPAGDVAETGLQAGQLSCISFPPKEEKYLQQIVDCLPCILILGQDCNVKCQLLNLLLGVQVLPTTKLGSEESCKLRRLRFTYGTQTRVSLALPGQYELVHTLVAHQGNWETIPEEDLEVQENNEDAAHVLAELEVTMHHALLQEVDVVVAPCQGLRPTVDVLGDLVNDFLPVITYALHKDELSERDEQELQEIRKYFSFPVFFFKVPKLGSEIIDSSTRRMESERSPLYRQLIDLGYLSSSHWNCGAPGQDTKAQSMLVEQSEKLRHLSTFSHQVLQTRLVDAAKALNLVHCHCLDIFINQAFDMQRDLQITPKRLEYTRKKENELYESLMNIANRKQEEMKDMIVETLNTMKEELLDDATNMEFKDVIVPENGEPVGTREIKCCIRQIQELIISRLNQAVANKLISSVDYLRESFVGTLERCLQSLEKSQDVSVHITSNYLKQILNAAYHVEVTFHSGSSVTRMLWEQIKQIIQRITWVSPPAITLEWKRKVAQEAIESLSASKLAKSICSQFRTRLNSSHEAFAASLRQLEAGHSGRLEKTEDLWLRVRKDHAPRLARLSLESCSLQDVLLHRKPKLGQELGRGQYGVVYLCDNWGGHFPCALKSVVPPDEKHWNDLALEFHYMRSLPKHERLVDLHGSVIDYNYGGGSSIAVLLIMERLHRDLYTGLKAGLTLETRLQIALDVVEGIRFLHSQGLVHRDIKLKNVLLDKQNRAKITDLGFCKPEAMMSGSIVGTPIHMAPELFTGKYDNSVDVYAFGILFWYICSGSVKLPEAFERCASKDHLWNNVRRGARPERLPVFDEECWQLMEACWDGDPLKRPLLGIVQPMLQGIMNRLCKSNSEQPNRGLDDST

| test | conditions | measurement | value | SMILES |
| --- | --- | --- | --- | --- |
| cell-free assay, inhibitor | 20 µM | remaining signal | 2.8% | Nc1ncnc2occ(-c3ccc(NC(=O)Nc4cc(C(F)(F)F)ccc4F)cc3)c12 |
| cell-free assay, competition with immobilised ligand | 1 µM | remaining binding | 76% | CSc1cccnc1N1CCN(Cc2nc3ccccc3[nH]2)CC1 |
| enzyme activity, inhibitor, radiometric | 1 µM | remaining activity | 83% | CC(C)(C)c1nc2c(s1)c1nc(N)ncc1c1ccc(NS(=O)(=O)c3c(F)cccc3F)c(F)c12 |
| cell-free assay, competition with immobilised ligand | 1 µM | remaining binding | 100% | CC1=C(C#N)[C@@H](c2ccc3[nH]nc(C)c3c2)C(C#N)=C(c2ccc(Cl)cc2)N1 |
| cell-free assay | 0.5 µM | remaining signal | 89.6% | O=C1Nc2ccc(Cl)cc2C1=Cc1cc(Cl)c(O)c(Cl)c1 |
| cell-free assay, competition with immobilised ligand | 1 µM | remaining binding | 97% | Cc1cc(-n2nc(Cc3cc(F)cc(C(F)(F)F)c3)nc2C)ccc1C(N)=O |
| cell-free assay | 0.5 µM | remaining signal | 67.1% | N#CCCc1ccc2c(c1)-c1[nH]c3ccc([N+](=O)[O-])cc3c1CC(=O)N2 |
| enzyme activity, inhibitor | 1 µM | remaining activity | 97.1% | CC(C)(O)[C@H]1CC[C@H](Nc2ccc3ncc(-c4cccc(C(F)(F)F)c4)n3n2)CC1 |
| enzyme activity, inhibitor | 23.5 nM | remaining activity | 95% | Cc1ccc(C(=O)Nc2ccc(CN3CCN(C)CC3)c(C(F)(F)F)c2)cc1C#Cc1cnc2cccnn12 |
| cell-free assay, competition with immobilised ligand | 1 µM | remaining binding | 73% | CCCOc1ccc([C@H]2[C@H](C(=O)O)[C@@H](c3ccc4c(c3)OCO4)CN2CC(=O)Nc2c(CC)cccc2CC)cc1 |
| enzyme activity, inhibitor | 0.5 µM | remaining activity | 94.3% | Cc1ccc(Nc2nccc(N(C)c3ccc4c(C)n(C)nc4c3)n2)cc1S(N)(=O)=O |
| enzyme activity, inhibitor | 5 µM | remaining activity | 102% | O=C(Nc1cnn(-c2csc(C(=O)NC3COC3)c2)c1)Nc1ccccc1Cl |
| enzyme activity, inhibitor, radiometric | 1 µM | remaining activity | 82% | CC(C)(C)c1nc(-c2cccc(NS(=O)(=O)c3c(F)cccc3F)c2F)c(-c2ccnc(N)n2)s1 |
| enzyme activity, inhibitor | 10 µM | remaining activity | 96.6% | Cc1sc(C(=O)NC2COC2)cc1-n1cc(NC(=O)Nc2c(F)cccc2Cl)cn1 |
| binding | 1 µM | remaining binding | 97% | Cc1cnn2ncc(-c3ccnc(N(C)C)n3)c2c1 |
